Measurements as given in ChEMBL document CHEMBL1141960, “Synthesis and evaluation of novel 8,6-fused bicyclic peptidomimetic compounds as interleukin-1beta converting enzyme inhibitors” (Bioorg Med Chem Lett, 2005).
pIC50: −log10 of the molar value.

What was measured:
Caspase-1 = biological target: T1, Caspase-1 (Homo sapiens, UniProt P29466); test: Inhibitory activity against Caspase 1
T1 sequence (P29466 whole entry): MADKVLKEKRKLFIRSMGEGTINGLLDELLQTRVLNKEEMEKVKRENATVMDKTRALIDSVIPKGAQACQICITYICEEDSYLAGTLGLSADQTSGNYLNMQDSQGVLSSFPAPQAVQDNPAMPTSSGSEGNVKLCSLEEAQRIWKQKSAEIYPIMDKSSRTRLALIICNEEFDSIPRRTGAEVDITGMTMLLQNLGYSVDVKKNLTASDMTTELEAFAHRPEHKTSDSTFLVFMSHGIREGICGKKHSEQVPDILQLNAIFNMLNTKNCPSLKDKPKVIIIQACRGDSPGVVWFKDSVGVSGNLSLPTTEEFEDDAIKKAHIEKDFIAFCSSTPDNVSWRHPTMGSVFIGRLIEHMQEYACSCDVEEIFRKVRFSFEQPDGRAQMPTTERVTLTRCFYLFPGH

THP-1 = test: Inhibitory activity in THP1 whole cell assay measuring IL1-beta production; type: functional, cell-based; conditions: Homo sapiens
How it was run: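 Human monocytic THP-1 cells, 2 × 10^6/ml in RPMI 1640, preincubated 15 min with compound added from DMSO solutions (test range 1 nM to 10 μM) or without, then stimulated with LPS 1 μg/ml for 4 h total; cells spun down and IL-1β released into conditioned medium quantified by ELISA.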

Caspase-3 = biological target: T2, Caspase-3 (Homo sapiens, UniProt P42574); test: Inhibitory activity against Caspase 3
T2 sequence (P42574 whole entry): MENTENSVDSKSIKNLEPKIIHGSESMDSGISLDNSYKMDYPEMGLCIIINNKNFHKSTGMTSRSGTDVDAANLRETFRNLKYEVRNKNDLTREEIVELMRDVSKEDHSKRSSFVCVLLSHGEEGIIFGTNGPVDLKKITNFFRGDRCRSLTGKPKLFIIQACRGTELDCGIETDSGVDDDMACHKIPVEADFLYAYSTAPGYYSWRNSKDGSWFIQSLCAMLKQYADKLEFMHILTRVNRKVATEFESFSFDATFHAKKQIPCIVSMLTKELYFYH

Caspase-8 = Caspase-8 (Homo sapiens, UniProt Q14790); test: Inhibitory activity against Caspase 8
Sequence of Caspase-8 (Q14790 217-374 limits assumed): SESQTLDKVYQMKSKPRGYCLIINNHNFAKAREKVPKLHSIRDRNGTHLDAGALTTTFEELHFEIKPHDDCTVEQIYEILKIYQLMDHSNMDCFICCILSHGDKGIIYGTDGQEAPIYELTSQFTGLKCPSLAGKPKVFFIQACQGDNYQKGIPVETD
Sequence of Caspase-8 (Q14790 385-479 limits assumed): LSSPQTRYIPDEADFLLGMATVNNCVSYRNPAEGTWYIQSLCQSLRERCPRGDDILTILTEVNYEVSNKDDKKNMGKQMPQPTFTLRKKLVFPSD

SMILES	pIC50 (Caspase-1)	pIC50 (THP-1)	pIC50 (Caspase-3)	pIC50 (Caspase-8)
O=C1C[C@H](NC(=O)[C@@H]2COC[C@@H]3CCCC[C@H](NC(=O)c4nccc5ccccc45)C(=O)N32)C(O)O1 (stereo partly specified)	9.00	7.00	< 5.00	6.58
O=C1C[C@H](NC(=O)[C@@H]2CN(S(=O)(=O)c3ccccc3)C[C@@H]3CCCC[C@H](NC(=O)c4ccc5ccccc5c4)C(=O)N32)C(O)O1 (stereo partly specified)	9.00	6.82	< 5.00	7.30
O=C1C[C@H](NC(=O)[C@@H]2CNC[C@@H]3CCCC[C@H](NC(=O)c4ccc5ccccc5c4)C(=O)N32)C(O)O1 (stereo partly specified)	9.00	7.12	< 5.00	6.30
O=C1C[C@H](NC(=O)[C@@H]2CN(C(=O)c3ccccc3)C[C@@H]3CCCC[C@H](NC(=O)c4ccccc4)C(=O)N32)C(O)O1 (stereo partly specified)	8.15	5.85	5.09	7.42
CS(=O)(=O)N1C[C@@H]2CCCC[C@H](NC(=O)c3ccc4ccccc4c3)C(=O)N2[C@H](C(=O)N[C@H]2CC(=O)OC2O)C1 (stereo partly specified)	9.00	7.34	< 5.00	6.55
CS(=O)(=O)N1C[C@@H]2CCCC[C@H](NC(=O)c3nccc4ccccc34)C(=O)N2[C@H](C(=O)N[C@H]2CC(=O)OC2O)C1 (stereo partly specified)	9.00	6.77	< 5.00	6.04
O=C1C[C@H](NC(=O)[C@@H]2CN(C(=O)OCc3ccccc3)C[C@@H]3C/C=C\C[C@H](NC(=O)c4ccccc4)C(=O)N32)C(O)O1 (stereo partly specified)	9.00	6.90	5.49	7.89
O=C1C[C@H](NC(=O)[C@@H]2CNC[C@@H]3CCCC[C@H](NC(=O)c4ccccc4)C(=O)N32)C(O)O1 (stereo partly specified)	8.00	6.61	< 5.00	6.42
CN1C[C@@H]2CCCC[C@H](NC(=O)c3ccccc3)C(=O)N2[C@H](C(=O)N[C@H]2CC(=O)OC2O)C1 (stereo partly specified)	8.30	5.74	< 5.00	6.61
O=C1C[C@H](NC(=O)[C@@H]2COC[C@@H]3CCCC[C@H](NC(=O)c4ccc5ccccc5c4)C(=O)N32)C(O)O1 (stereo partly specified)	9.00	7.22	< 5.00	6.04
O=C1C[C@H](NC(=O)[C@@H]2CN(S(=O)(=O)c3ccccc3)C[C@@H]3CCCC[C@H](NC(=O)c4ccccc4)C(=O)N32)C(O)O1 (stereo partly specified)	8.70	6.80	< 5.00	6.97
O=C1C[C@H](NC(=O)[C@@H]2COC[C@@H]3C/C=C\C[C@H](NC(=O)c4nccc5ccccc45)C(=O)N32)C(O)O1 (stereo partly specified)	8.52	6.74	< 5.00	5.80
O=C1C[C@H](NC(=O)[C@@H]2CN(C(=O)OCc3ccccc3)C[C@@H]3C/C=C\C[C@H](NC(=O)c4nccc5ccccc45)C(=O)N32)C(O)O1 (stereo partly specified)	9.00	6.81	< 5.00	8.40
O=C1C[C@H](NC(=O)[C@@H]2COC[C@@H]3C/C=C\C[C@H](NC(=O)c4cccc(C(F)(F)F)c4)C(=O)N32)C(O)O1 (stereo partly specified)	8.05	6.88	< 5.00	5.38
O=C1C[C@H](NC(=O)[C@@H]2COC[C@@H]3C/C=C\C[C@H](NC(=O)c4ccc(C(F)(F)F)cc4)C(=O)N32)C(O)O1 (stereo partly specified)	6.87		< 5.00	5.19
O=C1C[C@H](NC(=O)[C@@H]2COC[C@@H]3C/C=C\C[C@H](NC(=O)c4cc5ccccc5s4)C(=O)N32)C(O)O1 (stereo partly specified)	8.52	7.24	< 5.00	5.80
O=C1C[C@H](NC(=O)[C@@H]2COC[C@@H]3C/C=C\C[C@H](NC(=O)c4ccc(Cl)cc4)C(=O)N32)C(O)O1 (stereo partly specified)	7.13		< 5.00	5.42
O=C1C[C@H](NC(=O)[C@@H]2COC[C@@H]3C/C=C\C[C@H](NC(=O)c4ccc5ccccc5c4)C(=O)N32)C(O)O1 (stereo partly specified)	8.52	7.21	< 5.00	5.59
O=C1C[C@H](NC(=O)[C@@H]2COC[C@@H]3C/C=C\C[C@H](NC(=O)c4ccccc4C(F)(F)F)C(=O)N32)C(O)O1 (stereo partly specified)	7.30		< 5.00	6.17
O=C1C[C@H](NC(=O)[C@@H]2COC[C@@H]3C/C=C\C[C@H](NC(=O)c4ccccc4)C(=O)N32)C(O)O1 (stereo partly specified)	6.89		< 5.00	5.10
O=C1C[C@H](NC(=O)[C@@H]2COC[C@@H]3C/C=C\C[C@H](NC(=O)c4ccccc4Cl)C(=O)N32)C(O)O1 (stereo partly specified)	7.48		< 5.00	6.35
O=C1C[C@H](NC(=O)[C@@H]2CN(C(=O)OCc3ccccc3)C[C@@H]3C/C=C\C[C@H](NC(=O)c4ccc5ccccc5c4)C(=O)N32)C(O)O1 (stereo partly specified)	9.00	6.97	5.31	8.30
CC(=O)N1C[C@@H]2CCCC[C@H](NC(=O)c3ccccc3)C(=O)N2[C@H](C(=O)N[C@H]2CC(=O)OC2O)C1 (stereo partly specified)	8.22	5.90	< 5.00	6.32
O=C1C[C@H](NC(=O)[C@@H]2CN(C(=O)Nc3ccccc3)C[C@@H]3CCCC[C@H](NC(=O)c4ccccc4)C(=O)N32)C(O)O1 (stereo partly specified)	8.30	5.77	< 5.00	6.22
O=C1C[C@H](NC(=O)[C@@H]2COC[C@@H]3CCCC[C@H](NC(=O)c4cc5ccccc5s4)C(=O)N32)C(O)O1 (stereo partly specified)	9.00	6.75	< 5.00	6.37
O=C1C[C@H](NC(=O)[C@@H]2CN(S(=O)(=O)c3ccccc3)C[C@@H]3CCCC[C@H](NC(=O)c4nccc5ccccc45)C(=O)N32)C(O)O1 (stereo partly specified)	9.00	7.06	< 5.00	6.80
CS(=O)(=O)N1C[C@@H]2CCCC[C@H](NC(=O)c3ccccc3)C(=O)N2[C@H](C(=O)N[C@H]2CC(=O)OC2O)C1 (stereo partly specified)	8.22	6.76	< 5.00	6.42
O=C1C[C@H](NC(=O)[C@@H]2CNC[C@@H]3CCCC[C@H](NC(=O)c4nccc5ccccc45)C(=O)N32)C(O)O1 (stereo partly specified)	9.00	6.81	< 5.00	6.23
O=C1C[C@H](NC(=O)[C@@H]2COC[C@@H]3C/C=C\C[C@H](NC(=O)c4cccc(Cl)c4)C(=O)N32)C(O)O1 (stereo partly specified)	8.15	6.93	< 5.00	5.81
